Screening results (PubChem BioAssay)
Rows were chosen to be rich in hits. Some 0.57% of all compounds tested hit in one or more screens of this group.
VLA-4 inh = inhibition in a human VLA-4 binding assay. P13612. VLA-4 expressing cells, ligand binding flow cytometry. inhibition, % (about 7 µM as worked out from the volumes in the protocol). 0.2% of 330,000 active; in the data active = inhibition above about 50%
p-CIP stab down = p/CIP protein destabilization; 0.01% of 290,000 active; Q05BA5; decrease of EGFP signal, % at 10 µM; F442A p/CIP-EGFP cells, EGFP fluorescence, 16 h;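 active = EGFP signal decrease of at least 30% at 10 µM or well 3 SD below plate mean, unless failing retest; inactive = the rest, including hits failing retest or dose response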
JMJD2C inh = human JMJD2C demethylase inhibition; Q9H3R0; GST-JMJD2C(1-420) H3K9me3 demethylation, DELFIA europium; inhibition, % at 2.35 µM; 0.069% of 330,000 active;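 active = more than half of a compound's replicate wells show inhibition beyond 50%, single wells judged on their own value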;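 also: signal counts dimethyl H3K9 product captured on neutravidin plate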
Arr AP2 block = blocks beta-arrestin peptide binding to AP2 adaptin; FITC-arrestin peptide / GST-AP2 beads, flow cytometry; AP2 beta2 appendage carries R879A mutation; 0.31% of 340,000 active; inhibition, % at 10 µM;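 active = inhibition above a set limit, near 3 SD of compounds lacking own fluorescence, cut at about 54% in these data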
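System: GST-AP2 R879A glutathione beads | Also added: FITC-arrestin peptide, 50 nM | Times: 12 min plus 1 h, RT | Signal: Bead flow cytometry, FITC channel | Buffer or medium: PBS with 0.05% Tween 20 and 0.1% BSA | Read-out basis: Percent drop in bead-associated FITC signal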
Hits are given with their value; - = inactive; . = no result shown.

SMILES	VLA-4 inh	p-CIP stab down	JMJD2C inh	Arr AP2 block
COc1ccc(-n2c(C)cc(/C=N/Nc3nnc(C)n3N)c2C)cc1	-	-	68.3	-
Cc1nn(-c2nc(-c3ccco3)cc(C(F)(F)F)n2)c(C)c1Cl	-	-	-	-
CNC(=O)c1c(N)sc2c1CCCCC2	-	-	-	.
CCOC(=O)N1CCN(C(=O)c2ccc(OC)c(OC)c2)CC1	-	-	-	-
Cc1nc2ccc(NC(=O)c3ccccc3)cc2s1	-	-	-	-
O=c1[nH]c2ccc(NC(=S)NC3CCCCC3)cc2[nH]1	-	-	-	-
O=C(CN1CC(=O)Oc2ccccc21)OCC(=O)c1cccc(Br)c1	-	-	-	58
O=C(NC1CCc2ccccc21)c1cc(COc2cncc(Cl)c2)on1 (stereo not drawn)	-	-	60.0	-
Cn1c(SCC(=O)N2CCCC2=O)nnc1-c1ccccc1F	-	-	55.1	-
Cc1ccc(CNC(=O)C2CCC(=O)N2Cc2ccc(C)cc2)cc1 (stereo not drawn)	-	-	-	-
COc1ccc(-c2nnc(NC(=O)CSc3ccc(C)cc3)s2)cc1OC	-	-	-	-
COCCNC(=O)c1c(N)sc2c1CCCC2	-	-	50.1	.
O=c1[nH]cc(N=Cc2cc(Cl)cc(Cl)c2O)c(=O)[nH]1	-	-	65.6	-
Cn1c(N)c(C(=O)COC(=O)c2cc3ccccc3cc2O)c(=O)n(C)c1=O	-	.	-	-
NS(=O)(=O)c1ccc(N2CCCCCC2)c([N+](=O)[O-])c1	-	-	-	-
O=C(CSc1nnnn1-c1ccc(F)cc1)c1ccc(O)c(O)c1	-	-	-	-
CCOc1ccc(C=NNc2ccc(S(=O)(=O)Nc3ccccc3C(=O)O)cc2[N+](=O)[O-])cc1	-	.	-	-
CC(O)c1c(-c2ccccc2)nn(C)c1Cl (stereo not drawn)	-	-	-	-
CCOC(=O)c1sc2nc(CSc3ccccc3)nc(N3CCC(C(N)=O)CC3)c2c1C	-	40	-	-
Cc1ccc(N2CC(c3nc4ccccc4n3C)CC2=O)cc1C (stereo not drawn)	-	-	-	-
CCCn1nnnc1SCC(=O)NCc1ccc2c(c1)OCO2	-	-	62.3	-
CC(C)(C)NNC(=S)Nc1cccc(C(F)(F)F)c1	-	-	54.2	-
O=C1CCCC2=C1C(c1ccc(OS(=O)(=O)c3ccc(Cl)cc3)cc1)C1=C(CCCC1=O)O2	-	-	56.9	-
CCCNC(=S)Nc1cccc(C(F)(F)F)c1	-	-	-	-
CCNc1ccccc1CP(=O)(c1ccccc1)c1ccccc1O (stereo not drawn)	-	-	-	.
SMILES	VLA-4 inh	p-CIP stab down	JMJD2C inh	Arr AP2 block
CCOc1cc(S(=O)(=O)N2CCN(C(=O)c3ccco3)CC2)ccc1F	-	-	-	-
Clc1ccc(Oc2cnc3ccccc3n2)cc1	-	-	-	-
Cc1ccc(N(CC(=O)N/N=C/c2cc(C)n(-c3ccccc3C)c2C)S(C)(=O)=O)cc1	-	22	-	-
COc1ccc(OC)c(NC(=O)Nc2cccnc2)c1	-	-	-	-
CC(C)NC(=O)N(C)C[C@H]1Oc2ccc(NS(=O)(=O)c3ccccc3)cc2C(=O)N([C@H](C)CO)C[C@H]1C	-	.	54.0	-
Cc1ccc(S(=O)(=O)N2CCOC2CNC(=O)C(=O)NCCc2ccc(S(N)(=O)=O)cc2)cc1 (stereo not drawn)	-	-	60.6	-
O=C(Nc1cnn(Cc2ccccc2)c1)c1nc2ncccn2n1	-	-	-	-
Cc1cccc(NC(=O)CC2Nc3cccc4cccc(c34)NC2=O)c1 (stereo not drawn)	-	-	51	-
S=C(NCCN(C1CCCCC1)C1CCCC1)Nc1cccc(Cl)c1	-	-	-	-
COc1ccc(C(=O)O/N=C(\C)c2cnccn2)cc1	-	-	57.0	-
O=C(C1=C(O)C(=O)N(CCN2CCOCC2)C1c1cccc(Br)c1)c1cc2ccccc2o1 (stereo not drawn)	-	-	-	-
CC12CCC(=O)N1C(C(=O)OCC(=O)Nc1sccc1C#N)CS2 (stereo not drawn)	-	-	-	-
COC(=O)c1sc(NC(=O)c2cc3c(s2)CCCC3)nc1C	-	-	59.8	-
